Laboratory results: paper PMC4292800 (Bioorganic & medicinal chemistry, 2014)

How the values were obtained:
[1] = Oxidation kinetics of 1 into 2 by HPLC; type: physicochemical
In short: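 In PBS, alone or with 10 mM H2O2 (a tenfold excess), the test compound's conversion to its oxidised product was followed by reverse-phase HPLC on a C-18 column (Synergi Hydro-RP, 4 μm, 80 Å, 150 × 4.6 mm), and a conversion rate was derived. N-acetylcysteine was then added in limiting amount to mimic cellular thiol addition; the adduct was confirmed by FTMS.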

[2] = system: primary CD34+ normal human blood stem cells; assay: MTT cytotoxicity selectivity, normal blood stem cells versus AML cells; type: cell-based; settings: CD34+ normal human blood stem cells vs MA9.3RAS
In short: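 Both cell types get the same MTT assay. AML cells are cultured in IMDM with 20% bovine calf serum; UCB cells in the same medium plus SCF, IL-3, IL-6, Flt-3L and TPO. Cells are seeded at 4 × 10^4/well, held overnight at 37°C, then exposed 48 h to freshly dissolved test compound. Medium is replaced with MTT for 4 h, then DMSO, OD 575 nm. IC50 comes from a four-parameter sigmoid fit (triplicates, repeated twice), and the ratio is normal IC50 over AML IC50.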

[3] = Oxidation of 14 to 14-ox/14-red by HPLC; type: physicochemical
In short: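 Oxidation of the test compound to its bicyclic oxidised/reduced products was followed by reverse-phase C-18 HPLC. Under normal atmosphere the reaction was fitted as pseudo-zero-order to give t1/2. Activation used one molar equivalent of hydrogen peroxide, and rate enhancement was estimated from a lower-limit t1/2 against the atmosphere-only reaction.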

For CN(CC(=O)Nc1cc(O)ccc1O)c1ccccc1 [Compound 1, N-(2,5-dihydroxyphenyl)-2-(methyl(phenyl)amino) acetamide], the “rate of conversion of 1 to 2” value ([1]; PBS, absence of exogenous oxidant) was 0.011 ± 0.002 min^−, the “conversion of 1 to 2” value ([1]; PBS, no exogenous oxidant, in one hour) was “approximately 50%” and the “rate of conversion of 1 to 2” value ([1]; presence of 10 mM H2O2, a tenfold excess) was 0.6 ± 0.1 min^−. For the same compound, the “rate of conversion of 1 into 2” value ([1]; with hydrogen peroxide (Figure 2D legend)) was 0.6 min⁻¹.
For O=C(COc1ccccc1)Nc1cc(O)ccc1O [Compound 10, N-(2,5-dihydroxyphenyl)-2-phenoxyacetamide], the “selectivity factor (ratio of IC50 of normal cells over IC50 of AML cells)” value [2] was “limited selectivity”.
With O=C(CSc1ccccc1)Nc1cc(O)ccc1O [Compound 11, N-(2,5-dihydroxyphenyl)-2-(phenylthio)acetamide] the “selectivity factor (ratio of IC50 of normal cells over IC50 of AML cells)” value [2] was “limited selectivity”.
With O=C(CNC1CCCCC1)Nc1cc(O)ccc1O [Compound 14, 2-(cyclohexylamino)-N-(2,5-dihydroxyphenyl)acetamide] the “time for conversion of all 14” value ([3]; hydrogen peroxide (Figure 3C legend)) was “less than 0.1 hrs”, the “activation by hydrogen peroxide” value ([3]; rate enhancement with hydrogen peroxide vs atmosphere) was “more than 150 fold” and the “conversion of 14 to its oxidation product” value ([3]; under argon atmosphere, two hours) was 4±3%.
